From ChEMBL document CHEMBL1135709, “2,6-Di(omega-aminoalkyl)-2,5,6,7-tetrahydropyrazolo[3,4,5-mn]pyrimido[5,6,1-de]acridine-5,7-diones: novel, potent, cytotoxic, and DNA-binding agents” (J Med Chem, 2002)

How the values were obtained:
HT-29 = test: In vitro cytotoxic potency against HT-29 (human colon adenocarcinoma) cell line.; type: functional, cell-based
Calf thymus DNA = test: CT-DNA binding required to produce a 50% drop in fluorescence of DNA-bound ethidium.; type: nucleic-acid assay; details: Bos taurus
Summary of the method: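 Ethidium displacement from calf thymus DNA in 10 mM Na2HPO4, 10 mM NaH2PO4, 1 mM EDTA, pH 7.0, containing 1.26 μM ethidium bromide and 1 μM CT-DNA. Drug added serially from ~5 mM DMSO stock; 20 °C; fluorescence excitation 546 nm, emission 595 nm. C50 = drug concentration lowering DNA-bound ethidium fluorescence by 50%, mean of three determinations.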

DU-145 [1] = test: Percent growth of NCI cell line, prostate: DU-145 exposed for 48 hr at 10e-8 concentration; type: functional, Homo sapiens
Summary of the method: (§1)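 NCI panel cell lines exposed 48 h to 10^-8, 10^-6 and 10^-4 M drug; read-out is percent growth at each concentration.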

LOX IMVI [2] = test: Percent growth of NCI cell line, melanoma: LOX IMVI exposed for 48 hr at 10e-4 concentration; type: functional, Homo sapiens; summary of the method: as §1
OVCAR-4 [3] = test: Percent growth of NCI cell line, ovarian: OVCAR-4 exposed for 48 hr at 10e-4 concentration; type: functional, Homo sapiens; summary of the method: as §1
OVCAR-4 [4] = test: Percent growth of NCI cell line, ovarian: OVCAR-4 exposed for 48 hr at 10e-6 concentration; type: functional, Homo sapiens; summary of the method: as §1
MCF7 [5] = test: Percent growth of NCI cell line, breast: MCF-7 exposed for 48 hr at 10e-8 concentration; type: functional, Homo sapiens; summary of the method: as §1
LoVo [6] = test: Cytotoxicity activity on LoVo/Dx human adenocarcinoma cell line after 1 hr of drug exposure; type: functional, cell-based
Summary of the method: (§2)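 LoVo (sensitive) and LoVo/Dx (resistant) human colon adenocarcinoma cells seeded at 2.5 × 10^5 cells/mL medium; drug solutions added to culture. IC50 = drug concentration inhibiting cell growth by 50%, assays in triplicate.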

786-0 [7] = test: Percent growth of NCI cell line, renal: 786-0 exposed for 48 hr at 10e-4 concentration; type: functional, Homo sapiens; summary of the method: as §1
SNB-19 [8] = test: Percent growth of NCI cell line, CNS: SNB-19 exposed for 48 hr at 10e-8 concentration; type: functional, Homo sapiens; summary of the method: as §1
DU-145 [9] = test: Percent growth of NCI cell line, prostate: DU-145 exposed for 48 hr at 10e-4 concentration; type: functional, Homo sapiens; summary of the method: as §1
[10] = Percent growth of NCI cell line, leucemia K562 exposed for 48 hr at 10e-4 concentration; type: functional, Homo sapiens; summary of the method: as §1
NCI-H460 [11] = test: Percent growth of NCI cell line, lung-nsc: NCI-H460 exposed for 48 hr at 10e-8 concentration; type: functional, Homo sapiens; summary of the method: as §1
786-0 [12] = test: Percent growth of NCI cell line, renal: 786-0 exposed for 48 hr at 10e-8 concentration; type: functional, Homo sapiens; summary of the method: as §1
[13] = Percent growth of NCI cell line, leucemia K562 exposed for 48 hr at 10e-8 concentration; type: functional, Homo sapiens; summary of the method: as §1
MCF7 [14] = test: Percent growth of NCI cell line, breast: MCF-7 exposed for 48 hr at 10e-6 concentration; type: functional, Homo sapiens; summary of the method: as §1
DU-145 [15] = test: Percent growth of NCI cell line, prostate: DU-145 exposed for 48 hr at 10e-6 concentration; type: functional, Homo sapiens; summary of the method: as §1
786-0 [16] = test: Percent growth of NCI cell line, renal: 786-0 exposed for 48 hr at 10e-6 concentration; type: functional, Homo sapiens; summary of the method: as §1
LOX IMVI [17] = test: Percent growth of NCI cell line, melanoma: LOX IMVI exposed for 48 hr at 10e-6 concentration; type: functional, Homo sapiens; summary of the method: as §1
HCT-15 [18] = test: Percent growth of NCI cell line, colon: HCT-15 exposed for 48 hr at 10e-4 concentration; type: functional, Homo sapiens; summary of the method: as §1
HCT-15 [19] = test: Percent growth of NCI cell line, colon: HCT-15 exposed for 48 hr at 10e-6 concentration; type: functional, Homo sapiens; summary of the method: as §1
[20] = Percent growth of NCI cell line, leucemia K562 exposed for 48 hr at 10e-6 concentration; type: functional, Homo sapiens; summary of the method: as §1
MCF7 [21] = test: Percent growth of NCI cell line, breast: MCF-7 exposed for 48 hr at 10e-4 concentration; type: functional, Homo sapiens; summary of the method: as §1
HCT-15 [22] = test: Percent growth of NCI cell line, colon: HCT-15 exposed for 48 hr at 10e-8 concentration; type: functional, Homo sapiens; summary of the method: as §1
LoVo [23] = test: Cytotoxicity activity on LoVo human adenocarcinoma cell line after 1 hr of drug exposure; type: functional, cell-based; summary of the method: as §2
LOX IMVI [24] = test: Percent growth of NCI cell line, melanoma: LOX IMVI exposed for 48 hr at 10e-8 concentration; type: functional, Homo sapiens; summary of the method: as §1
LoVo [25] = test: Cytotoxicity activity on LoVo human adenocarcinoma cell line after 144 hr of drug exposure; type: functional, cell-based
Summary of the method: (§3)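 LoVo (sensitive) and LoVo/Dx (resistant) human colon adenocarcinoma cells seeded at 2.5 × 10^5 cells/mL medium; drug solutions added to culture.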

SNB-19 [26] = test: Percent growth of NCI cell line, CNS: SNB-19 exposed for 48 hr at 10e-6 concentration; type: functional, Homo sapiens; summary of the method: as §1
SNB-19 [27] = test: Percent growth of NCI cell line, CNS: SNB-19 exposed for 48 hr at 10e-4 concentration; type: functional, Homo sapiens; summary of the method: as §1
OVCAR-4 [28] = test: Percent growth of NCI cell line, ovarian: OVCAR-4 exposed for 48 hr at 10e-8 concentration; type: functional, Homo sapiens; summary of the method: as §1
NCI-H460 [29] = test: Percent growth of NCI cell line, lung-nsc: NCI-H460 exposed for 48 hr at 10e-4 concentration; type: functional, Homo sapiens; summary of the method: as §1
LoVo [30] = test: Cytotoxicity activity on LoVo/Dx human adenocarcinoma cell line after 144 hr of drug exposure; type: functional, cell-based; summary of the method: as §3
NCI-H460 [31] = test: Percent growth of NCI cell line, lung-nsc: NCI-H460 exposed for 48 hr at 10e-6 concentration; type: functional, Homo sapiens; summary of the method: as §1

Structure (SMILES)	IC50 (HT-29) [nM]	C50 (Calf thymus DNA) [µM]	Growth (DU-145 [1]) [%]	Growth (OVCAR-4 [3]) [%]	Growth (OVCAR-4 [4]) [%]	Growth (MCF7 [5]) [%]	Growth (786-0 [7]) [%]	Growth (SNB-19 [8]) [%]	Growth (DU-145 [9]) [%]	Growth [10] [%]	Growth (NCI-H460 [11]) [%]	Growth (786-0 [12]) [%]	Growth [13] [%]	Growth (MCF7 [14]) [%]	Growth (DU-145 [15]) [%]	Growth (786-0 [16]) [%]	Growth (HCT-15 [18]) [%]	Growth (HCT-15 [19]) [%]	Growth [20] [%]	Growth (MCF7 [21]) [%]	further results
COc1ccc2c(c1)c1nn(CCN3CCCC3)c3ccc4c(=O)n(CCN(C)C)c(=O)n2c4c13	0.17	0.065	–	–	–	–	–	–	–	–	–	–	–	–	–	–	–	–	–	–	–
CN(C)CCn1c(=O)c2ccc3c4c(nn3CCN3CCCCC3)c3cc(N)ccc3n(c1=O)c24	0.17	0.006	–	–	–	–	–	–	–	–	–	–	–	–	–	–	–	–	–	–	–
COc1ccc2c(c1)c1nn(CCCN(C)C)c3ccc4c(=O)n(CCN(C)C)c(=O)n2c4c13	37	0.037	–	–	–	–	–	–	–	–	–	–	–	–	–	–	–	–	–	–	–
CN(C)CCn1c(=O)c2ccc3c4c(nn3CCN(C)C)c3cc(O)ccc3n(c1=O)c24	39	0.056	71	-60	-19	60	-82	65	-50	-66	71	43	84	-17	0	-11	-68	21	7	-64	Growth (LOX IMVI [2]): -79%; IC50 (LoVo [6]): 80 nM; Growth (LOX IMVI [17]): -48%; Growth (HCT-15 [22]): 85%; IC50 (LoVo [23]): 220 nM; Growth (LOX IMVI [24]): 63%; IC50 (LoVo [25]): 11 nM; Growth (SNB-19 [26]): -1%; Growth (SNB-19 [27]): -72%; Growth (OVCAR-4 [28]): 70%; Growth (NCI-H460 [29]): -74%; IC50 (LoVo [30]): 170 nM; Growth (NCI-H460 [31]): -23%
CN(C)CCCn1nc2c3ccccc3n3c(=O)n(CCN(C)C)c(=O)c4ccc1c2c43	68	0.12	–	–	–	–	–	–	–	–	–	–	–	–	–	–	–	–	–	–	–
CN(C)CCn1c(=O)c2ccc3c4c(nn3CCN3CCCCC3)c3ccccc3n(c1=O)c24	4.1	0.05	–	–	–	–	–	–	–	–	–	–	–	–	–	–	–	–	–	–	–
CN(C)CCn1c(=O)c2ccc3c4c(nn3CCN3CCCCC3)c3cc([N+](=O)[O-])ccc3n(c1=O)c24	0.21	0.01	–	–	–	–	–	–	–	–	–	–	–	–	–	–	–	–	–	–	–
COc1ccc2c(c1)c1nn(CCN3CCCCC3)c3ccc4c(=O)n(CCN(C)C)c(=O)n2c4c13	0.04	0.0099	39	-89	-84	42	-67	55	-91	-12	22	20	39	4	-51	-41	-61	-34	12	-12	Growth (HCT-15 [22]): 24%; Growth (SNB-19 [26]): 8%; Growth (SNB-19 [27]): -54%; Growth (OVCAR-4 [28]): 15%; Growth (NCI-H460 [29]): -57%; Growth (NCI-H460 [31]): -36%
CN(C)CCn1c(=O)c2ccc3c4c(nn3CCN(C)C)c3cc([N+](=O)[O-])ccc3n(c1=O)c24	0.98	0.07	82	-96	-55	81	-99	75	-94	-38	47	36	82	-12	-16	-25	-89	-4	6	-93	Growth (LOX IMVI [2]): -89%; IC50 (LoVo [6]): 190 nM; Growth (LOX IMVI [17]): 5%; Growth (HCT-15 [22]): 68%; IC50 (LoVo [23]): 520 nM; Growth (LOX IMVI [24]): 79%; IC50 (LoVo [25]): 16 nM; Growth (SNB-19 [26]): 2%; Growth (SNB-19 [27]): -93%; Growth (OVCAR-4 [28]): 57%; Growth (NCI-H460 [29]): -94%; IC50 (LoVo [30]): 13 nM; Growth (NCI-H460 [31]): -19%
CN(C)CCn1c(=O)c2ccc3c4c(nn3CCN(C)C)c3ccccc3n(c1=O)c24	37	0.0018	60	-56	-36	63	-90	66	-37	-67	30	27	61	-41	-16	-42	-85	-29	-27	-95	Growth (LOX IMVI [2]): -93%; IC50 (LoVo [6]): 79 nM; Growth (LOX IMVI [17]): -32%; Growth (HCT-15 [22]): 48%; IC50 (LoVo [23]): 290 nM; Growth (LOX IMVI [24]): 65%; IC50 (LoVo [25]): 12 nM; Growth (SNB-19 [26]): -3%; Growth (SNB-19 [27]): -41%; Growth (OVCAR-4 [28]): 51%; Growth (NCI-H460 [29]): -79%; IC50 (LoVo [30]): 3.9 nM; Growth (NCI-H460 [31]): -44%
